From ChEMBL document CHEMBL2311498, “Sulfonylureas have antifungal activity and are potent inhibitors of Candida albicans acetohydroxyacid synthase” (J Med Chem, 2013)
pKi: −log10 of the molar value. Values after ≈ are worked out from the molar mass of the structure shown. Active and inactive are the calls of the source. No cut-off for these calls is given here.

Experiments:
[1] = test system: Saccharomyces cerevisiae; assay: Antifungal activity against Saccharomyces cerevisiae after 72 hrs by broth microdilution assay; type: functional
Method in brief: (§1)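 Broth microdilution in YNB supplemented with 0.5% glucose and 100 mM ammonium sulfate, with compounds serially diluted from DMSO solutions. Inoculum came from single colonies of 48 h plates suspended in water, adjusted by 530 nm turbidity to 1 × 10^6 to 5 × 10^6 CFU/mL, then diluted to about 10^4 CFU/mL. Incubated at 35 °C with visual readings at 24, 48 and 72 h. MIC50/90 is the concentration giving 50%/90% growth inhibition; MIC50 is the mean of three measurements.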

[2] = Inhibition of Candida albicans acetohydroxyacid synthase catalytic domain expressed in Escherichia coli by colorimetric method; details: for pKi: read-out: Ki
Method in brief: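 Catalytic subunit, His6-tagged, expressed in E. coli Rosetta and purified on Ni affinity resin with FAD present. Single-point colorimetric assay in 250 mM potassium phosphate pH 6.4 with 50 mM pyruvate, 10 mM MgCl2, 1 mM ThDP and 10 μM FAD, 30 °C for 30 min. Acid decarboxylation to acetoin, creatine/α-naphthol colour read at A525. Duplicates at 10–12 inhibitor levels, Ki from nonlinear fit, tight-binding equation where needed.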

[3] = test system: Candida albicans; assay: Antifungal activity against Candida albicans after 72 hrs by broth microdilution method; type: functional
[4] = test system: Candida albicans; assay: Antifungal activity against Candida albicans after 72 hrs by disk diffusion method; type: functional
Method in brief: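 Screened by disk diffusion: 10 μL of compound in DMSO applied to a disk on plates inoculated with yeast. Plates were incubated at 35 °C, and inhibition-zone diameters were measured at 24, 48 and 72 h against a DMSO control disk.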

[5] = Toxicity in po dosed rat; type: organism-based; details: in vivo
[6] = Toxicity in id dosed rabbit; type: organism-based, Oryctolagus cuniculus; details: in vivo
[7] = test system: Candida albicans; assay: Antifungal activity against Candida albicans after 24 hrs by broth microdilution assay; type: functional; method in brief: as §1

SMILES | pKi [2] | MIC50 [3] | MIC90 [3] [µM] | further results
COC(=O)c1ccccc1S(=O)(=O)NC(=O)N(C)c1nc(C)nc(OC)n1 [TRIBENURON METHYL] | 5.79 | inactive | – | MIC50 [1]: inactive
COC(=O)c1ccccc1S(=O)(=O)NC(=O)Nc1nc(I)cc(OC)n1 | 8.41 | 1 µM (≈ 0.492 µg/mL) | 3.13 (≈ 1.54 µg/mL) | –
COc1cc(Br)nc(NC(=O)NS(=O)(=O)c2ccccc2C(=O)OCCO)n1 | 7.57 | > 25 µM | > 25 | –
COC(=O)c1ccccc1CS(=O)(=O)NC(=O)Nc1nc(OC)cc(OC)n1 [BENSULFURON METHYL] | 7.51 | 62 µM (≈ 25.4 µg/mL) | – | MIC50 [1]: 20.8 µM (≈ 8.54 µg/mL)
COc1cc(Br)nc(NC(=O)NS(=O)(=O)c2ccccc2C(=O)OCCI)n1 | 6.57 | > 25 µM | > 25 | –
COc1cc(I)nc(NC(=O)NS(=O)(=O)c2ccccc2C(=O)OCCO)n1 | 7.82 | > 25 µM | > 25 | –
COC(=O)c1ccccc1S(=O)(=O)NC(=O)Nc1nc(Br)cc(OC)n1 | 8.42 | 1 µM (≈ 0.445 µg/mL) | 6.25 (≈ 2.78 µg/mL) | –
CCOC(=O)c1ccccc1S(=O)(=O)NC(=O)Nc1nc(I)cc(OC)n1 | 8.42 | 0.6 µM (≈ 0.304 µg/mL) | 1.56 (≈ 0.79 µg/mL) | diameter of the inhibition zone (DIZ) [4]: 35 mm
CCOc1ccccc1OS(=O)(=O)NC(=O)Nc1nc(OC)cc(OC)n1 [ETHOXYSULFURON] | 7.70 | 2 µM (≈ 0.797 µg/mL) | – | MIC50 [1]: 13 µM (≈ 5.18 µg/mL); diameter of the inhibition zone (DIZ) [4]: 30 mm
COc1cc(Br)nc(NC(=O)NS(=O)(=O)c2ccccc2C(=O)OCCBr)n1 | 7.19 | > 25 µM | > 25 | –
CCOC(=O)c1ccccc1S(=O)(=O)NC(=O)Nc1nc(Cl)cc(OC)n1 [CHLORIMURON ETHYL] | 8.15 | 2 µM (≈ 0.83 µg/mL) | – | MIC50 [1]: 19.5 µM (≈ 8.09 µg/mL); LD50 [5]: > 4000 mg/kg; diameter of the inhibition zone (DIZ) [4]: 25 mm; LD50 [6]: > 2000 mg/kg
CCOC(=O)c1ccccc1S(=O)(=O)NC(=O)Nc1nc(Br)cc(OC)n1 | 8.39 | 0.7 µM (≈ 0.321 µg/mL) | 1.56 (≈ 0.716 µg/mL) | –
COC(=O)c1ccccc1S(=O)(=O)NC(=O)Nc1nc(C)cc(C)n1 [SULFOMETURON METHYL] | 6.20 | inactive | – | MIC50 [1]: 19.5 µM (≈ 7.11 µg/mL)
COc1cc(Cl)nc(NC(=O)NS(=O)(=O)c2ccccc2C(=O)OCCO)n1 | 7.19 | > 25 µM | > 25 | –
COc1cc(I)nc(NC(=O)NS(=O)(=O)c2ccccc2C(=O)OCCBr)n1 | 7.59 | 12 µM (≈ 7.02 µg/mL) | > 25 | –
COc1nc(C)nc(NC(=O)NS(=O)(=O)c2ccccc2Cl)n1 [CHLORSULFURON] | 6.36 | 156 µM (≈ 55.8 µg/mL) | – | MIC50 [1]: 117 µM (≈ 41.9 µg/mL)
COc1cc(Br)nc(NC(=O)NS(=O)(=O)c2ccccc2C(=O)OCCO[Si](C)(C)C(C)(C)C)n1 | 7.30 | > 25 µM | > 25 | –
COc1cc(I)nc(NC(=O)NS(=O)(=O)c2ccccc2C(=O)OCCCl)n1 | 7.88 | 4 µM (≈ 2.16 µg/mL) | 12.7 (≈ 6.87 µg/mL) | –
CCOc1nc(NC)nc(NC(=O)NS(=O)(=O)c2ccccc2C(=O)OC)n1 [ETHAMETSULFURON METHYL] | 6.18 | inactive | – | MIC50 [1]: inactive
COc1cc(Cl)nc(NC(=O)NS(=O)(=O)c2ccccc2C(=O)OCCBr)n1 | 6.59 | > 25 µM | > 25 | –
COc1cc(I)nc(NC(=O)NS(=O)(=O)c2ccccc2C(=O)OCCO[Si](C)(C)C(C)(C)C)n1 | 7.89 | > 25 µM | > 25 | –
COc1cc(I)nc(NC(=O)NS(=O)(=O)c2ccccc2C(=O)OCCI)n1 | 7.03 | 12 µM (≈ 7.59 µg/mL) | 25 (≈ 15.8 µg/mL) | –
OC(Cn1cncn1)(Cn1cncn1)c1ccc(F)cc1F [FLUCONAZOLE] | – | – | – | MIC50 [7]: 0.93 µg/mL (≈ 3.04 µM)
COc1cc(Cl)nc(NC(=O)NS(=O)(=O)c2ccccc2C(=O)OCCI)n1 | 5.92 | > 25 µM | > 25 | –
COc1cc(Cl)nc(NC(=O)NS(=O)(=O)c2ccccc2C(=O)OCCCl)n1 | 7.21 | 15 µM (≈ 6.74 µg/mL) | > 25 | –
COc1cc(Br)nc(NC(=O)NS(=O)(=O)c2ccccc2C(=O)OCCCl)n1 | – | 15 µM (≈ 7.41 µg/mL) | > 25 | –
COc1cc(Cl)nc(NC(=O)NS(=O)(=O)c2ccccc2C(=O)OCCO[Si](C)(C)C(C)(C)C)n1 | – | > 25 µM | > 25 | Ki [2]: Not Active
CCOC(=O)c1cnn(C)c1S(=O)(=O)NC(=O)Nc1nc(OC)cc(OC)n1 [PYRAZOSULFURON ETHYL] | 7.18 | 62 µM (≈ 25.7 µg/mL) | – | MIC50 [1]: 41.7 µM (≈ 17.3 µg/mL)
COC(=O)c1ccccc1S(=O)(=O)NC(=O)Nc1nc(Cl)cc(OC)n1 | 8.15 | 3 µM (≈ 1.2 µg/mL) | 6.25 (≈ 2.51 µg/mL) | –
